Screens deposited in PubChem BioAssay by several laboratories.
Only some compounds are listed: those with a hit (about 4.1% of all), similar ones and a draw of the others.
FLuc inhib CS = Photinus pyralis luciferase inhibition counter-screen. P08659. ATPLite firefly luciferase biochemical luminescence, 10 min. inhibition, % at 10 µM. hit rate 1.5% among 200,000;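 active = inhibition above about 50% when tested at 10 µM, limit read from the data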
Target sequence (P08659 whole entry, looked up): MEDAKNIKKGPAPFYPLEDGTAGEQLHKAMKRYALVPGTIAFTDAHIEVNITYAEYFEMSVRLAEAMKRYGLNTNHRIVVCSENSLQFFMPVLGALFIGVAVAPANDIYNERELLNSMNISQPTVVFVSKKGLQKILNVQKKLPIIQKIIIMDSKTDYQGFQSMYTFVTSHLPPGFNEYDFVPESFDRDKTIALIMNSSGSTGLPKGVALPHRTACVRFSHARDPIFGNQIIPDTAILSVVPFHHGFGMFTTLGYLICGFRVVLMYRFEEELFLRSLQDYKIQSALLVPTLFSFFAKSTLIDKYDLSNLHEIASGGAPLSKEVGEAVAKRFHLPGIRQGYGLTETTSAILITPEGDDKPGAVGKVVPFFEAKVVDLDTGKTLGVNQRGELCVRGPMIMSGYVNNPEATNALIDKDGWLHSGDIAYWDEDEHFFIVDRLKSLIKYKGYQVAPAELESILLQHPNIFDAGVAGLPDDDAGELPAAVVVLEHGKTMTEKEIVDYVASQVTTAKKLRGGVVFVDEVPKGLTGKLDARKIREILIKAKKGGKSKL
NF-kB neuron act = raises NF-kB expression in human neuronal cells | NF-kB reporter expression; hits give high values | fold change at 12.5 µM | hit rate 1.6% among 190,000 | AID 1239; in the data active = fold change above about 3.3
STAT1 act = increases IFN-gamma driven STAT1 reporter signal; NIH 3T3 STAT1-luciferase reporter, luminescence; 100% = IFN-gamma alone, no compound; activation (% of control), % at 5.5 µM; hit rate 2.6% among 200,000; AID 932;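 active = activation above the screen-wide mean activation plus 3 SD, cut at about 130% in these data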;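 also: raw ratio to IFN-gamma control signal so 100% means no change and 0% no light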
FLuc stim CS = affects firefly luciferase, flagging false hits in luciferase stimulation screens. P08659. activation factor at 10 µM. 200,000 tested, under 10 active. ATPlite luciferase biochemical, luminescence, 10 min; 0 = ATP-free wells, 1 = DMSO control;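 active = luciferase activation factor, scaled between plate controls, of at least 2 with compound at 10 µM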
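Material: Luciferase/luciferin reagent mix | Doses: Test compounds dosed from 2 mM stocks in 100% DMSO | Timing: 10 min incubation after luciferase reagent addition, room temperature | Measured by: Luminescence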
APP 5'UTR act = APP 5'UTR luciferase reporter activation; hit rate 1% among 190,000; SH-SY5Y APP 5'UTR luciferase reporter, luminescence; zero percent = DMSO vehicle wells; activation, % at 2 µM;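 active = activation above a set limit, based on mean plus 3 SD of controls, cut at about 140% in these data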
An asterisk follows results filed as active; nt = not tested or not shown.

SMILES	FLuc inhib CS	NF-kB neuron act	STAT1 act	FLuc stim CS	APP 5'UTR act
Cc1ccc2c(C)c(C(=O)Nc3cccnc3)oc2c1	13	1.5	103	0.9	6
Cc1ccc(NC(=O)c2ccc(OC(=O)c3ccco3)cc2)cc1	-2	2.8	134*	1	15
Oc1ccc(/C=N/Nc2nc(N3CCCC3)nc(N3CCCC3)n2)cc1O	-2	1.1	132*	1	7
COc1ccc(-c2cc(C(=O)c3c(N)n(C)c(=O)n(C)c3=O)c3ccccc3n2)cc1OC	62*	1.2	111	0.4	11
O=C1N/C(=C/c2ccc(N3CCOCC3)o2)C(=O)N1c1cccc(Cl)c1	-4	1.6	130*	1	-76
COc1ccc(Oc2cc(C)c3ccccc3n2)cc1	-1	1.3	96	1	7
CC(/C=N/NC(=O)c1nn(C)c(C)c1Br)=C\c1ccccc1	80*	2.1	132*	0.2	29
O=C(/C(=C/c1ccc(Cl)cc1)c1nc2ccccc2[nH]1)c1cccs1	3	0.57	86	1	39
Cc1ccc(NS(=O)(=O)c2ccc(C(=O)OCC(=O)NCC3CCCO3)cc2)cc1 (stereo not drawn)	-5	1.1	104	1	-9
Brc1ccccc1-n1nnc(-c2ccnc3ccccc23)n1	3	1.4	99	1	22
CCOc1ccc(C(=O)Nc2cc(NC(=O)c3ccc(OCC)c(Cl)c3)cc(C(=O)O)c2)cc1Cl	-2	3.7*	101	1	13
O=C1c2cccc3c([N+](=O)[O-])ccc(c23)C(=O)N1Cc1cccnc1	-5	3.8*	106	1.1	-82
O=C(Nc1ccc(CN2CCOCC2)cc1)c1ccccc1F	22	1.9	119	0.8	80
CCc1nnc(NC(=O)c2csc3c2CCC(C)C3)s1 (stereo not drawn)	-5	1.1	97	1.1	145*
Brc1ccc(-c2csc(NC3=NCCCCC3)n2)cc1	-4	1.7	134*	1	36
COc1cc(/C=C(/Sc2nnc(-c3ccc(F)cc3)o2)C(=O)O)ccc1OC(F)F	-1	1.1	110	1	-8
CCCCN(C)CCNC(=O)c1ccc(Cn2c(=S)[nH]c3ccc(Br)cc3c2=O)cc1	-2	0.8	104	1	7
O=C(CC(Nc1ccccc1)C(=O)O)c1ccccc1 (stereo not drawn)	78*	3.3*	nt	0.2	nt
COc1ccc(-c2cc(=O)c3ccccc3[nH]2)cc1	11	1.5	103	0.9	12
COc1c(O)ccc(/C=C(\C#N)c2nc3ccccc3[nH]2)c1[N+](=O)[O-]	5	1.1	134*	0.9	88
CN1CCN(c2ccc(C(=O)c3ccc(F)cc3)cc2)CC1	14	2.7	136*	0.9	75
COc1cccc(NC(=S)N(CCN(C)C)Cc2cccs2)c1	-8	5.8*	105	1.1	5
Cn1c(N)c(C(=O)c2cc(-c3ccncc3)nc3ccccc23)c(=O)n(C)c1=O	19	1.1	94	0.8	-6
COc1cc2c(cc1OC)C(c1cc(OC)c(OC)c(OC)c1)NCC2 (stereo not drawn)	-8	1	98	1.1	8
CN(C)C(=O)c1cc(C(=O)c2ccccc2Cl)c[nH]1	4	1.5	103	1	10
SMILES	FLuc inhib CS	NF-kB neuron act	STAT1 act	FLuc stim CS	APP 5'UTR act
COc1ccc(CN=C2Nc3ccccc3CS2)cc1	53*	6.7*	126	0.5	200*
Cc1csc(NC(=O)c2cc3c(s2)CCC3)n1	79*	9.8*	118	0.2	105
COc1ccc2c(c1)Cc1sc(NC(=O)c3ccccc3)nc1-2	1	1.4	134*	1	29
COc1ccccc1-c1ccc(Nc2cccc(C(C)=O)c2)nn1	12	1.1	117	0.9	14
Clc1ccc(-n2ncc3c(NCc4ccccn4)ncnc32)cc1	0	2.6	150*	1	26
C=CCc1cccc(CNc2ccc(Br)cc2)c1O	-2	1.5	101	1	17
Cc1nc(C)c(C(=O)C2=C(O)C(=O)N(CCCN(C)C)C2c2ccco2)s1 (stereo not drawn)	-3	nt	nt	1	nt
CC(C)Cc1ccc(/C=C/C(=O)NC2CC2)cc1	24	3.2	147*	0.8	63
CC(C)CC(=O)Nc1ccc(C(=O)Nc2cccc(O)c2)cc1	22	2	132*	0.8	68
Cc1ccnc(NC(=O)/C=C/c2cccs2)c1	92*	1.1	137*	0.1	191*
Cc1ccc(N2C(=O)c3ccc(N)cc3C2=O)cc1	26	3.5*	149*	0.7	29
CC(=O)N1c2ccccc2C(=O)C1N1CCCCC1 (stereo not drawn)	-9	0.83	101	1.1	10
CC1CCCCC1NCC#CCOc1ccc(Cl)cc1 (stereo not drawn)	-7	nt	107	1.1	3
CC1CCc2c(sc3nc(CSc4ncn[nH]4)[nH]c(=O)c23)C1 (stereo not drawn)	14	1.1	114	0.9	4
COc1ncccc1-c1nnn(-c2ccccc2)n1	54*	4.8*	149*	0.5	158*
Cn1c(C(=O)Nc2ccccc2)cc2sccc21	18	1.6	112	0.8	32
CCC(=O)N(CC)c1nc(-c2ccc(OC)cc2)cs1	3	2.4	143*	1	77
c1ccc2c(C3=NNC(=NC4CCCCC4)SC3)c[nH]c2c1	-2	1.4	97	1	15
O=C1/C(=C/c2cccs2)Cc2ccccc21	58*	2.9	111	0.4	56
COC(=O)N/N=C/c1c[nH]c2ccccc12	0	1.3	106	1	10
O=C(NCC1CCCO1)C1CCCN1C(=O)Nc1ccc(Cl)cc1 (stereo not drawn)	-1	1.1	105	1	29
Cc1ccc(S(=O)(=O)/N=C(/NC(=S)Nc2ccccc2)c2ccccc2)cc1	8	6*	150*	0.9	144*
CC1CCCCN1C(=O)COc1ccc(F)cc1 (stereo not drawn)	2	1	106	1	7
COc1ccc(/C=C/C(=O)Nc2cc(C)on2)cc1	11	1.2	128	0.9	40
COc1ccc(C)cc1NCC(=O)Nc1ccc(C(C)(C)C)cc1	-5	0.81	95	1	9
SMILES	FLuc inhib CS	NF-kB neuron act	STAT1 act	FLuc stim CS	APP 5'UTR act
Cc1ccc(NC(=O)COc2ccccc2[N+](=O)[O-])nc1	80*	5.5*	95	0.2	31
Cc1nn(Cc2ccccc2)c(Cl)c1C(=O)NCc1ccco1	-6	0.95	90	1.1	-10
O=C(Nc1ccc2c(c1)OCO2)Nc1ccc(Br)cn1	11	2.1	149*	0.9	18
Cc1cc(/C=C2/C(=N)N3C(=NC2=O)SN=C3S(C)(=O)=O)c(C)n1-c1ccccc1F	93*	2.8	112	0.1	60
Cc1c(/C(O)=C2/C(=O)C(=O)N(CCN3CCOCC3)C2c2cccs2)cnn1-c1ccccc1 (stereo not drawn)	9	1.7	143*	0.9	52
Cc1cc(NC(=O)Cn2cc(C(F)(F)F)cc(Cl)c2=O)no1	-14	1.1	90	1.1	8
CCn1c(O)c(/C=N/N=C/c2ccccc2)c2ccc(C3=NNC(=O)CC3)cc21	-1	0.63	102	1	-1
